This is an account of results in ChEMBL document CHEMBL1166014, “Targeting efflux pumps-In vitro investigations with acridone derivatives and identification of a lead molecule for MDR modulation” (Bioorg Med Chem, 2010).

The test system of assay [1] is Candida albicans. The assay is described as follows: Antifungal activity at Candida albicans CAI4 assessed as inhibition of fungal growth at 0.9 mg/ml after 48 hrs by spot assay. The format is functional, organism-based. In a few lines: (§1)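 Spot assay on YEPD-agar plates containing compound (with Congo red or calcofluor white where applicable); solvent (MeOH/DMSO 1:1) and YEPD-only control plates; CAI4 primary culture 16 h, secondary 5 h at 30 °C from 4% inoculum, diluted in 0.9% saline; 10⁵ to 10⁰ cells spotted; 30 °C 48 h, growth scored.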

Assay [2] relates to Candida albicans. The assay is described as follows: Antifungal activity at Candida albicans CAI4 assessed as inhibition of fungal growth at 1 mg/ml after 48 hrs by spot assay. The format is functional, organism-based. In outline:
as §1

Assay [3] relates to Candida albicans. The assay is described as follows: Effect of membrane integrity of Candida albicans CAI4 at 800 ug/ml after 48 hrs by spot assay in presence of 300 ug/ml calcofluor white. It counts as functional, organism-based. In outline: as §1
Assay [4] addresses Multidrug resistance protein CDR1 (Candida albicans) (UniProt P43071). The assay is described as follows: Modulation of CDR1-mediated rhodamine 6G accumulation in Candida albicans CAI4 assessed as increase in R6G influx at 800 ug/ml after 180 mins by spectrofluorimetry. In a few lines: (§2)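 C. albicans CAI4 secondary culture (YEPD, 30 °C, ~5 h) washed in PBS, 2% suspension in PBS with 2 mM 2-deoxyglucose rocked 2 h; compound added at 800 µg/ml (MeOH/DMSO 1:1 solvent control), then R6G; aliquots over 0–180 min centrifuged, R6G left in supernatant measured as OD527.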

In assay [5] the target is T1, Multidrug resistance protein CDR2 (Candida albicans (strain SC5314 / ATCC MYA-2876) (Yeast)) (UniProt P78595).
T1 sequence (whole entry): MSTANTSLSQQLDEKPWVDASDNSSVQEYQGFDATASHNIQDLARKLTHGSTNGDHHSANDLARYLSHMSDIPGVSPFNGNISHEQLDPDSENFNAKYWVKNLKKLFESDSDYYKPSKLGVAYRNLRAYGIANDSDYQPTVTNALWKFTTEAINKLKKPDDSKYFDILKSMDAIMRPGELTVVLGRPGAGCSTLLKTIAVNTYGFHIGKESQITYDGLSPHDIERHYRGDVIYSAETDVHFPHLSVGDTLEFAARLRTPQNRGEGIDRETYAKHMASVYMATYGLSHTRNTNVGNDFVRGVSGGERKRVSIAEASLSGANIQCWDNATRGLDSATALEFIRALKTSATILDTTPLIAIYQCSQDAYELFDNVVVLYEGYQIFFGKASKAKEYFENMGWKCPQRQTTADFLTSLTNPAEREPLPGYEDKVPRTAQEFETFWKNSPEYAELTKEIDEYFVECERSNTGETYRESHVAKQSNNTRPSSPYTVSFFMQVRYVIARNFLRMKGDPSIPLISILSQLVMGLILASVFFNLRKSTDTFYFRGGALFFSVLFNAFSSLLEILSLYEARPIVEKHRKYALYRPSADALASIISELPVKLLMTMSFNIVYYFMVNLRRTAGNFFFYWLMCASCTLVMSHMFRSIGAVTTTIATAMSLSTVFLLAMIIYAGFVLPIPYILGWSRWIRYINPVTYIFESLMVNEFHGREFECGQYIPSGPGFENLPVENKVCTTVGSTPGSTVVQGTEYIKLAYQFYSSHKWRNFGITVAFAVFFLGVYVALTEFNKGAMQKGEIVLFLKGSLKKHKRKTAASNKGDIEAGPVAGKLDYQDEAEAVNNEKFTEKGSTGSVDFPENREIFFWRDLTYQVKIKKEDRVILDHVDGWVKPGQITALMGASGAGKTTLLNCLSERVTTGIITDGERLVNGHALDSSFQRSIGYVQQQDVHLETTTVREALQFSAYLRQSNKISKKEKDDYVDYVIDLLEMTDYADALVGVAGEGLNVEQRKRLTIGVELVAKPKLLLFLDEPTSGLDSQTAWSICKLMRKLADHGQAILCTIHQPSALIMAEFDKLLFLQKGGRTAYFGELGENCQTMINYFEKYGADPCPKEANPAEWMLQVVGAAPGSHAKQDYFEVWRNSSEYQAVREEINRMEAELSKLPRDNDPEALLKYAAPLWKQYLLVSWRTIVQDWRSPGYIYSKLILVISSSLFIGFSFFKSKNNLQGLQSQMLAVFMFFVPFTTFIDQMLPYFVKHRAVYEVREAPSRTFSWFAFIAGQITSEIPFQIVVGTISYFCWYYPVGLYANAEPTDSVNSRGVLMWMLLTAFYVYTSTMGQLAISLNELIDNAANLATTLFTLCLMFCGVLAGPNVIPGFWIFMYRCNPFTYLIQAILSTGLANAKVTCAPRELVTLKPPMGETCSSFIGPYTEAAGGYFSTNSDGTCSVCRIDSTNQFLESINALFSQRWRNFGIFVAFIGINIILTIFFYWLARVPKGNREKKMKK
The assay is described as follows: Modulation of CDR2-mediated rhodamine 6G accumulation in Candida albicans CAI4 assessed as increase in R6G influx at 800 ug/ml after 180 mins by spectrofluorimetry. In a few lines: as §2

Assay [6] is described as follows: Binding affinity to P-gp at 0.5 uM after 30 mins by spectrophotometry. In a few lines: (§3)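 P-gp vesicles from DC-3F/ADX MDR cells; basal MgATP hydrolysis measured by PK/LDH-coupled NADH oxidation (PEP, NADH), with non-specific ATPase inhibitor; vesicles 5 min at 37 °C, compound added (final 0.05, 0.5, 5 µM) 5 min, MgATP then 20 min at 37 °C; A340 read twice 20 min apart; triplicate; verapamil, vinblastine, progesterone references.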

Assay [7] in a line: Binding affinity to P-gp at 0.05 uM after 30 mins by spectrophotometry. In a few lines: as §3
Assay [8] in a line: Binding affinity to P-gp assessed as increase in basal protein activity at 0.05 uM after 30 mins by spectrophotometry. In a few lines: as §3
For another assay, the system named is ATP. The assay is described as follows: Binding affinity to ATP at 50 uM in HEPES buffer of pH 7.2 by spectrophotometry. In outline: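 UV-vis titration: compound held constant at 50 µM in HEPES pH 7.2, titrated with NaATP (from 10^-2 M stock) over 0–3 equiv; absorbance change followed; binding constant from Benesi–Hildebrand plot.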
The nature of assay [9]: Binding affinity to Mg2+ at 100 uM in HEPES buffer of pH 7.2 by spectrophotometry. In a few lines: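 Compound at 10^-4 M in 10^-2 M HEPES pH 7.2 titrated with Mg²⁺ (0–0.5 × 10^-4 M); absorbance changes at 270–310, 390–415 and 320–340 nm monitored; binding constant by Benesi–Hildebrand equation.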
Assay [10] has as its system Candida albicans. The assay is described as follows: Antifungal activity at Candida albicans CAI4 assessed as reduction in colony formation at 0.9 mg/ml after 48 hrs by spot assay. The format is functional, organism-based. In a few lines:
as §1

Assay [11] deals with Candida albicans. The assay is described as follows: Antifungal activity at Candida albicans CAI4 assessed as reduction in colony formation at 1 mg/ml after 48 hrs by spot assay. The format is functional, organism-based. In outline: as §1

Molecules are shown by their SMILES. The source made the active and inactive calls. No cut-off for these calls is given here.

Chain of Multidrug resistance protein CDR1 (Candida albicans) (P43071 whole entry, looked up): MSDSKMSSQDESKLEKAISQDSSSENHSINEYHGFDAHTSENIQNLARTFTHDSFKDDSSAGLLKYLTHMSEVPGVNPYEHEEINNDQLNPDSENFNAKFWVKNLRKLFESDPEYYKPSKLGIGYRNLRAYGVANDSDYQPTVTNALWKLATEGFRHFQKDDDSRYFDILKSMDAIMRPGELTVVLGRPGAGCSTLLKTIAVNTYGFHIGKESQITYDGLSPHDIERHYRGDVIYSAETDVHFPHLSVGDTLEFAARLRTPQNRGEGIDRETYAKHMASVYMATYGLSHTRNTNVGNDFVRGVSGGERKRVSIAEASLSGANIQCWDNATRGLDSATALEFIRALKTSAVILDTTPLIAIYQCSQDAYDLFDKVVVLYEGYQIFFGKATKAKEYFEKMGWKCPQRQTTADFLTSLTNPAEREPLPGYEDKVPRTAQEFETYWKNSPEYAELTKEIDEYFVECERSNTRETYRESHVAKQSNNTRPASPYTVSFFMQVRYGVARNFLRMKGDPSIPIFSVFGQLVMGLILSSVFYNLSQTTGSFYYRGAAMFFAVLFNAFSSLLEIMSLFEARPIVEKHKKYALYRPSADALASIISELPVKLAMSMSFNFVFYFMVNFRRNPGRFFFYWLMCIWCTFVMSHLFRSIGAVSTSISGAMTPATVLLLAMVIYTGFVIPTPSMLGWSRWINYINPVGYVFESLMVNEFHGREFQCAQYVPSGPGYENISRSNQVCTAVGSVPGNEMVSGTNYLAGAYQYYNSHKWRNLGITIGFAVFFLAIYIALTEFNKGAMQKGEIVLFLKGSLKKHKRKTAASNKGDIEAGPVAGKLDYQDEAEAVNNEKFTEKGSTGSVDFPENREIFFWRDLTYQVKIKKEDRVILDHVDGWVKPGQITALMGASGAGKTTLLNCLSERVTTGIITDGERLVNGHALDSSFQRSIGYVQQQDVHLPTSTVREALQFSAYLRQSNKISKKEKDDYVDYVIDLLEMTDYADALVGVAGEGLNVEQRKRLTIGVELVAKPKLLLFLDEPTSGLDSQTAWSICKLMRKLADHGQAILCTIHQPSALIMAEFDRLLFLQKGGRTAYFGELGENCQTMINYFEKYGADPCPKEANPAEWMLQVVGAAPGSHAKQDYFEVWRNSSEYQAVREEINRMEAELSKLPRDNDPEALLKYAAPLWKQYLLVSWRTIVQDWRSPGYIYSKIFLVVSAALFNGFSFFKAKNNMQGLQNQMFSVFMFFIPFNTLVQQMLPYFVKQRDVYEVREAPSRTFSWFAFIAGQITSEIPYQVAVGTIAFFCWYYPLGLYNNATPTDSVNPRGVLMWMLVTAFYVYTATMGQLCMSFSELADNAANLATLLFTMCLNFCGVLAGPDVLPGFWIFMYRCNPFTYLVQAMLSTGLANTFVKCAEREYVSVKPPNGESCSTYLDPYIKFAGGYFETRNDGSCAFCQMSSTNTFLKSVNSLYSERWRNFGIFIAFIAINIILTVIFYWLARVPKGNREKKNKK

Take `O=C(O)c1cccc2c(=O)c3ccccc3n(CC(O)CN3CCCC3)c12` (configuration not stated): the inhibition entry in the assay with Candida albicans [1], in the assay on Candida albicans [2] and with Candida albicans [3] was “inactive” throughout. The inhibition entry (in [4]; in [5]; with Candida albicans [10]; in the assay on Candida albicans [11]) was “Active” in each case. For the same compound, the values for the RBA in [6] and in [7] were 1.85 and 1.6, respectively. For the same compound, the Activity in assay [8] was 60%. Also, the Ka result with ATP was “inactive”. In assay [9], this compound registered a Ka of 1.5 ×10⁵ /M.
